WT yeast gro inh – growth inhibition of WT yeast, mitochondrial fusion screen | mitochondrial fusion phenotypic screen, WT strain | inhibition, % at 10 µM | AID 1362 | 190,000 compounds, 2.1% hits; in the data active = inhibition above about 58%; tested in S. cerevisiae
Yeast life ext – yeast lifespan extension; S. cerevisiae growth with nicotinamide, OD615; deaD strain in restrictive glucose medium; AID 775; 130,000 compounds, 0.68% hits; inhibition of the nicotinamide effect, % at 10 µM;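 active = inhibition above a set limit, placed 3 SD over the median of all compounds, cut at about 26% in these data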
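assay system = DeaD-strain S. cerevisiae | measured by = absorbance at 615 nm | probe or stimulus = nicotinamide 1.5 mM | buffer or medium = CSMM-D glucose medium, restrictive | times = 48 h at 30 °C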
Yeast growth inh – yeast BB579 growth reduction in restrictive medium; 140,000 compounds, 0.51% hits; AID 804; inhibition, % at 10 µM; S. cerevisiae BB579 growth, OD615, 48 h;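 active = inhibition above a set limit, 3 SD over the mean compound inhibition, cut at about 44% in these data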
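Assay system – yeast BB579 (DeaD) · Dosing – single compound dose of 10 µM, 0.25% DMSO final · Detection – OD615 turbidity measurement · Buffer or medium – CSMM-D restrictive synthetic medium containing dextrose (glucose) · Benchmarks – positive control amphotericin B 10 µg/mL · Incubation – 48 h exposure, 30 °C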
RAM network inh – yeast RAM network inhibition; S. cerevisiae dse1pr::URA3 reporter, 5-FOA growth OD615, 2 d; analog-sensitive cbk1-as2 kinase mutant strain; inhibition, % at 50 µM; 190,000 compounds, 1.8% hits;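 active = inhibition above a set limit, 3 SD over mean compound inhibition, cut at about 8.4% in these data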;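 note: inhibition rescues growth on 5-FOA so higher OD means more RAM inhibition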
A number is an active result; i = inactive; nt = no result shown. The list is not random: actives were taken first. Their share in the collection is about 4.3%.

SMILES	WT yeast gro inh	Yeast life ext	Yeast growth inh	RAM network inh
CCCN1Cc2cccc(C(=O)NC(CC(=O)OCC)c3ccc(OC(C)C)cc3)c2C1=O (centres undefined)	i	nt	nt	i
Cc1ccc(-c2nn(CCC(=O)NCC3CCCO3)c(=O)c3ccccc23)cc1 (centres undefined)	i	i	i	i
Fc1ccc(NCc2n[nH]c(=S)n2Cc2ccccc2)cc1	i	nt	nt	i
CCCN(CC(=O)Nc1ccc(Cl)cc1Cl)C(=O)/C=C/c1cc(OC)ccc1OC	i	i	i	11
COc1ccc(OC)c(S(=O)(=O)Nc2ccc(Oc3ccccc3)cc2)c1	63	i	i	i
C/C(CCc1ccc2c(c1)OCO2)=N\N=C1\NC(=O)CC(C(=O)Nc2ccc(Cl)cc2)S1 (centres undefined)	73	i	i	i
Oc1ccc(Cl)cc1-c1cc(-c2ccccc2)n[nH]1	59	i	i	i
Cc1ccccc1C(=O)Oc1ccc(Br)cc1C(=S)N1CCCC1	i	i	i	9.8
Cc1ccc(-c2ccc(/C=C3\C(=O)ON=C3c3ccccc3)o2)c([N+](=O)[O-])c1	i	71	i	i
COc1ccc(O[C@H]2C=C[C@@H](c3ccccc3)O[C@@H]2COC(=O)CC/C(C)=N/OC[C@@H](O)COCc2ccco2)cc1	i	i	i	i
Cc1ccc(S(=O)(=O)CNC(=S)c2cccc(Cl)c2)cc1	69	i	i	i
O=C(O)CCN1C(=O)/C(=C\c2ccncc2)SC1=S	i	nt	nt	i
CC(NC(=S)NCCCN1CCOCC1)C1CC2CCC1C2 (centres undefined)	59	nt	nt	i
CCOC(=O)c1c(NC(=O)OC)sc(C(=O)N(C)C)c1C	70.6	i	i	i
CC1=NNC(=O)/C1=C\c1cn(-c2ccccc2)nc1-c1cccs1	i	i	96	i
CC1CC1c1ccc(/C=C(\C#N)C(=O)Nc2ccc(Cl)cc2Cl)o1 (centres undefined)	i	i	i	i
Nn1c(=O)c2ccccc2n2c(SCc3ccccc3)nnc12	i	i	i	i
COc1ccc(S(=O)(=O)N2CCOCC2)cc1NC(=O)CCc1c[nH]c2ccccc12	i	nt	nt	i
O=C(CSc1nncs1)NC(=O)NC1CCCC1	i	nt	nt	i
O=C(NNc1ccccn1)C(c1ccccc1)c1ccccc1	i	nt	nt	i
Cc1cc([N+](=O)[O-])c2[nH]c(C(=O)N/N=C/c3ccccc3C(=O)O)c(-c3ccccc3)c2c1	i	i	i	8.7
COC(=O)c1cc([N+](=O)[O-])c(-n2cncn2)c([N+](=O)[O-])c1	i	nt	nt	i
CCCC(=Nc1ccccc1OC)C1=C(O)CC(c2ccccc2)CC1=O (centres undefined)	i	59	i	i
Cc1noc(C)c1COC(=O)[C@@H](NC(=O)c1ccccc1)C(C)C	i	nt	nt	i
CSCCC(NC(=O)c1ccc(Cl)cc1)C(=O)OCC(=O)Nc1cc(Cl)ccc1C (centres undefined)	i	i	i	10
SMILES	WT yeast gro inh	Yeast life ext	Yeast growth inh	RAM network inh
CCn1c(/C=N/c2nc3ccccc3n2C)nc2ccccc21	i	34	i	i
[2H]c1c([2H])c([2H])c(C(=O)c2sc(N3CCCCCC3)nc2-c2ccccc2)c([2H])c1[2H]	i	i	i	8.8
Cc1oc(=O)c(NC(=O)c2ccccc2)cc1C(C)O (centres undefined)	i	nt	nt	i
CCOC(=O)c1sc(NC(=O)CSc2nnc(Cc3ccccc3)o2)c(C(=O)OCC)c1C	i	i	i	8.9
O=C(NNC(=S)NCc1ccco1)c1ccc(S(=O)(=O)N2CCOCC2)cc1	i	nt	nt	i
Nn1c(=O)c2ccccc2n2c(SCc3ccc(C(F)(F)F)cc3)nnc12	i	i	i	8.6
Cc1ccc(NC(=O)CSc2nnc(-c3cnccn3)n2Cc2ccco2)cc1	i	i	i	i
COc1cccc(/C=C2\C(=O)N(c3cccc(C)c3)C(=O)c3ccccc32)c1	i	48.5	i	i
N#CC(C#N)C(c1ccsc1)c1c(-c2ccccc2)[nH][nH]c1=O (centres undefined)	i	40	i	i
Nc1ncnc(Sc2ccc(Cl)cc2)c1[N+](=O)[O-]	i	i	i	i
O=C(NC(=S)Nc1cccc(Cl)c1N1CCCCC1)c1cccs1	i	i	i	9.4
O=S(=O)(NC(=S)NC1CCCCC1)c1ccccc1	i	nt	nt	i
CC(C)NC(=O)c1ccccc1NC(=O)Cc1ccc([N+](=O)[O-])cc1	i	nt	nt	i
CC(C)Sc1nc2[nH]ncc2c(=O)[nH]1	i	nt	nt	i
O=C(Nc1ncc(Cc2ccccc2)s1)c1cccs1	i	i	i	i
O=C(CCl)NCc1c(Cl)cccc1-n1cccc1	i	i	i	i
CCOc1ccc(-n2cc(-c3ccccc3)c3c(N4CCOCC4)ncnc32)cc1	59	nt	nt	i
O=Nc1c(O)n(Cc2cccc(C(F)(F)F)c2)c2ccccc12	i	nt	nt	i
O=C(NCc1ccco1)C(c1ccccc1)N(Cc1ccccc1)C(=O)Cn1nnc2ccccc21 (centres undefined)	i	nt	i	i
O=C(Nc1nnc(C2CC2)s1)c1cc(-c2ccccc2)nn1-c1ccccc1	70.3	i	i	i
COc1ncccc1-c1nnn(-c2ccc(Cl)c(Cl)c2)n1	i	nt	nt	8.8
CC#CC[N+](C)(C)CCCCCCCCCCCC	83	i	i	i
c1ccc2c(c1)C(=Nn1cnnc1)c1ccccc1-2	i	i	54	i
N=c1sccn1CC(=O)Nc1cc(S(=O)(=O)N2CCCC2)ccc1Cl	i	nt	nt	i
O=C(Nc1nc(-c2ccccc2)cs1)c1ccc(Br)o1	63.2	i	i	i
SMILES	WT yeast gro inh	Yeast life ext	Yeast growth inh	RAM network inh
Cc1cc(C)nc(NS(=O)(=O)c2ccc(NC(=O)c3cccs3)cc2)n1	i	i	i	i
Cc1ccc(NS(=O)(=O)c2ccc(OCC(=O)NCC3CCCO3)cc2)cc1 (centres undefined)	i	nt	nt	i
Cc1cc(NC(c2cccnc2)c2ccc3cccnc3c2O)no1 (centres undefined)	i	i	i	i
Cc1nnc(SCc2ccc(F)cc2)n1NC/C=C/c1ccccc1	i	nt	i	i
COc1cccc(C2=NN(S(C)(=O)=O)C(c3cccs3)C2)c1 (centres undefined)	i	nt	nt	i
Cc1c(-n2c(-c3ccccc3)nc3ccccc3c2=O)c(=O)n(-c2ccccc2)n1C	i	nt	nt	i
Cc1ccccc1NC(=O)OCc1cccnc1Sc1ccc(Cl)cc1	i	i	i	9.9
COc1ccc(N2CCN(c3oc(COc4ccc(Cl)cc4Cl)nc3C#N)CC2)cc1	i	i	i	i
O=C(NCCCN1CCOCC1)/C(=C/c1ccc(F)cc1)NC(=O)c1ccccc1	i	nt	nt	i
CCOC(=O)COc1ccc(/C=C2\NC(=S)N(CC)C2=O)cc1	i	i	i	i
Oc1ccccc1/C=N/n1cnnc1	i	i	i	i
Cc1ccc(NC2=C(Cl)C(=O)OC2OC(=O)c2ccccc2)c(C)c1 (centres undefined)	i	nt	nt	i
Cc1cc(C)c(Cc2c(C)nc3c(C(=O)NCc4ccco4)cnn3c2C)c(C)c1	63	i	i	i
CCOc1c(Cl)cc(CNCc2ccccn2)cc1OC	i	nt	nt	i
Cc1ccc(S(=O)(=O)NCc2ccc(C(=O)NCc3cccnc3)cc2)cc1	i	nt	nt	i
Cc1nnc(C)n1/N=C/c1cc(Br)cc(Br)c1O	i	i	100	i
Cc1ccc(C2CCN(C(=S)Nc3cccc(C)c3)C2)cc1 (centres undefined)	78	nt	nt	i
